# Like-named read-outs stand apart in the source and are kept apart here.
# Experiments:
# mGluR4 = settings: read-out: potency at mGluR4 in vitro; ref Marino et al., 2003; cited from earlier work
# rat mGluR4 = rat mGluR4 (Rattus norvegicus, UniProt P31423); assay: rat mGluR4/GIRK thallium flux assay; assay type: cell-based; settings: for % Max rmGluR4/GIRK: maximal potentiated EC20 response vs response to maximal glutamate alone; for Fold shift rmGluR4/GIRK: leftward shift of glutamate concentration-response curve at 30 μM PAM
# [1] = solubility in dosing vehicle; assay type: physicochemical
# [2] = test system: reserpine-induced akinesia; assay: reversal of reserpine-induced akinesia; assay type: in vivo; settings: rat, icv, reserpine 5 mg/kg s.c., 2 h pretreatment
# [3] = test system: haloperidol-induced catalepsy; assay: reversal of haloperidol-induced catalepsy; assay type: in vivo; settings: rat, icv
# Summary of the method: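 Male Sprague-Dawley rats (225−255 g) carried third-ventricle cannulae. They received haloperidol 1.5 mg/kg i.p. in 0.2% lactic acid. At 2 h, cataleptic rats (staying on the bar 45−60 s; forepaw-removal latency timed) got icv either L-AP4 (100−1000 nmol/10 μl, artificial CSF), test compound (31 or 93 nmol/10 μl, aqueous vehicle pH 7.4) or vehicle. Rats were retested at 15, 30 and 60 min; 6 rats/group; Dunnett's test versus vehicle.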
# human mGluR4 = human mGluR4 (Homo sapiens, UniProt Q14833); assay: human mGluR4/Gqi5/CHO calcium mobilization assay; assay type: cell-based; settings: for Fold shift hmGluR4/Gqi5: leftward shift of glutamate concentration-response curve at 30 μM PAM
# NMDA receptor = assay type: cell-based, rat; settings: n = 5
# [4] = test system: 67 different targets including GPCRs, ion channels, and transporters; assay: MDS-Pharma radioligand binding panel; settings: MDS-Pharma Services; Supplemental Table 2
# rat mGluR7 = rat mGluR7 (Rattus norvegicus, UniProt P35400); assay: rat mGluR7/GIRK thallium flux assay; assay type: cell-based; settings: 30 μM; L-AP4 EC20
# Summary of the method: (§1)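 GIRK-coexpressing cells were plated at 15,000/well on poly-D-lysine and grown overnight at 37°C, 5% CO2. They were loaded with 1.7 μM BTC-AM for 1 h at room temperature, then buffer was exchanged. […] Fluorescence was read at 470/540 nm, at 1 Hz for 2 min after agonist. Normalised to no-compound response; mean ± S.E.M.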
# rat mGluR1 = rat mGluR1 (Rattus norvegicus, UniProt P23385); assay: rat mGluR1/BHK calcium fluorescence counterscreen; assay type: cell-based; settings: 30 μM; glutamate EC20
# Summary of the method: (§2)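 Cells were plated on poly-D-lysine plates in DMEM with 10% dialysed FBS, 20 mM HEPES and 1 mM pyruvate: mGluR1/BHK at 15,000 cells/well, mGluR5/HEK at 20,000 cells/well. They were loaded with 1 μM Fluo-4 AM for 45 min at 37°C in HBSS with 20 mM HEPES and 2.5 mM probenecid. […] Peak fluorescence was taken against control and normalised to no-compound response.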
# rat mGluR8 = rat mGluR8 (Rattus norvegicus, UniProt P70579); assay: rat mGluR8/GIRK thallium flux assay; assay type: cell-based; settings: 30 μM; glutamate EC20
# Summary of the method: as §1
# human mGluR2 = human mGluR2 (Homo sapiens, UniProt Q14416); assay: human mGluR2 GTPγS binding assay; assay type: biochemical; settings: 30 μM; glutamate EC20
# Summary of the method: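 Nonspecific binding: 10 μM unlabelled GTPγS. Mixes shaken 60 min at room temperature, filtered, washed three times and counted by scintillation. Normalised to no-compound response; mean ± S.E.M.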
# rat mGluR5 = rat mGluR5 (Rattus norvegicus, UniProt P31424); assay: rat mGluR5/HEK calcium fluorescence counterscreen; assay type: cell-based; settings: 30 μM; glutamate EC20
# Summary of the method: as §2
# human mGluR4, sequence (Q14833 33-912): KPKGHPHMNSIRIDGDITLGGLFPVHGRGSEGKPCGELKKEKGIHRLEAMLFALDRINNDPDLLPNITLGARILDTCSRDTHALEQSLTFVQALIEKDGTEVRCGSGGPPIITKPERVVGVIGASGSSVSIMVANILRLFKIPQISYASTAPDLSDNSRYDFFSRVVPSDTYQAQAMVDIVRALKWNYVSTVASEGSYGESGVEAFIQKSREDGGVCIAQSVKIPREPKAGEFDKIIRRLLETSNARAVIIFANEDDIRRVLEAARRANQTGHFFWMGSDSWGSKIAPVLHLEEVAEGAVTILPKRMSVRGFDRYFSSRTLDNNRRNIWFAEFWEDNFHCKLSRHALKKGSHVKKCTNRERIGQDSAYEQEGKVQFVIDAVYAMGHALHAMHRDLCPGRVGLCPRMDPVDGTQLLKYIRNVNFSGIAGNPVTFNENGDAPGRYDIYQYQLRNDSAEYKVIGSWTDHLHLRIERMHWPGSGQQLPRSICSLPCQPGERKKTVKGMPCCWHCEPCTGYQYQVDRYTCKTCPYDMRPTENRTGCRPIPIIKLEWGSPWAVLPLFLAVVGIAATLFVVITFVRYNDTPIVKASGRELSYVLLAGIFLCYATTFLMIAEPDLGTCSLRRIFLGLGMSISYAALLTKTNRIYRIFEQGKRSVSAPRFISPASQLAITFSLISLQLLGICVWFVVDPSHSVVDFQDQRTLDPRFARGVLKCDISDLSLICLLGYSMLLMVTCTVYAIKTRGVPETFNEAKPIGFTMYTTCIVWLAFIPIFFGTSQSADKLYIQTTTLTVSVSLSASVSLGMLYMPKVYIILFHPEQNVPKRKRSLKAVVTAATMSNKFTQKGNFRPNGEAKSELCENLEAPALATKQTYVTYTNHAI
# rat mGluR4, sequence (P31423 33-912): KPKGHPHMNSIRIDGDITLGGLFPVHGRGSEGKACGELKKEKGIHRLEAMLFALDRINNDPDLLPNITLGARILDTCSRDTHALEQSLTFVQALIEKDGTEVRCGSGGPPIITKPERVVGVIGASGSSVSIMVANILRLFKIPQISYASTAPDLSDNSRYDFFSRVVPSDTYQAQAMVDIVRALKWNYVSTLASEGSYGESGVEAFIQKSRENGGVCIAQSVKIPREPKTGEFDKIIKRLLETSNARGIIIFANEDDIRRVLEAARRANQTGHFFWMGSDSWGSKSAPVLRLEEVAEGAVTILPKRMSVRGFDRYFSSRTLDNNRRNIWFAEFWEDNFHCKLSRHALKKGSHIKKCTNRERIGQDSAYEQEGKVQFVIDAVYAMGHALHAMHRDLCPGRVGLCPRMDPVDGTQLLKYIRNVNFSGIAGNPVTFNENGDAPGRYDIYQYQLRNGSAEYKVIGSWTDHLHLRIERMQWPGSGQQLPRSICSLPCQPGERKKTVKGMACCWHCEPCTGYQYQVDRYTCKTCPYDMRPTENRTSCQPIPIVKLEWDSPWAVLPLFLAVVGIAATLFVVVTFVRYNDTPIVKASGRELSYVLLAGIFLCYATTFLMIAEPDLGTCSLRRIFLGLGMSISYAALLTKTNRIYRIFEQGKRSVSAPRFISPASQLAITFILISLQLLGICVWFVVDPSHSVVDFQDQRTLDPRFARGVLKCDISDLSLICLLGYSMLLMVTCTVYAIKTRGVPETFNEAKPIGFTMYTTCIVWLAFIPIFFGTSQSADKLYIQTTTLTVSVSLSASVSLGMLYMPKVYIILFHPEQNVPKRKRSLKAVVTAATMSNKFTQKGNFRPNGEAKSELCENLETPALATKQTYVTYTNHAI
# rat mGluR8, sequence (P70579 34-908): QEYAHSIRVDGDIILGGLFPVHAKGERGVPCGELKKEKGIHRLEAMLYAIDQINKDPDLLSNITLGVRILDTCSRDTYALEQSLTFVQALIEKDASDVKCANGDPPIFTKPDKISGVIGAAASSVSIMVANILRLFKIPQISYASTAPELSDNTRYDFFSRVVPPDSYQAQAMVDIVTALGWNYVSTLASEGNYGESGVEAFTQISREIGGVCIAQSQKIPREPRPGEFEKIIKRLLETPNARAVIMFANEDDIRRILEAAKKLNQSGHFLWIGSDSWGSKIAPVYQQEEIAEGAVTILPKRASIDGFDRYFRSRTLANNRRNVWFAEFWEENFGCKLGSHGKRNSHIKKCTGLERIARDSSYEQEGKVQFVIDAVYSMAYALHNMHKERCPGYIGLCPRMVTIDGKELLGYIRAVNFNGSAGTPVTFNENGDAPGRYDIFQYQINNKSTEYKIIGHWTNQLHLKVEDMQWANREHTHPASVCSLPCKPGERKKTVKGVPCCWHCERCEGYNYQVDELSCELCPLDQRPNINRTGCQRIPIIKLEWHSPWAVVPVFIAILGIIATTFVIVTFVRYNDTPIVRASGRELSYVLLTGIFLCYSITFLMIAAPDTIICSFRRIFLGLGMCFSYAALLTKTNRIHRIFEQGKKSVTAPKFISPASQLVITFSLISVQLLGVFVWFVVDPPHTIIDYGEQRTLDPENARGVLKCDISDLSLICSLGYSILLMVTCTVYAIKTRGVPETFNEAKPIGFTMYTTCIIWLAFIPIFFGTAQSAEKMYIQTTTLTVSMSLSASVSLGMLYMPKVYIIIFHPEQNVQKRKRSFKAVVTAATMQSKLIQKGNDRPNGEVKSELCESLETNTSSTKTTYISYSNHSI
# rat mGluR5, sequence (P31424 21-1203): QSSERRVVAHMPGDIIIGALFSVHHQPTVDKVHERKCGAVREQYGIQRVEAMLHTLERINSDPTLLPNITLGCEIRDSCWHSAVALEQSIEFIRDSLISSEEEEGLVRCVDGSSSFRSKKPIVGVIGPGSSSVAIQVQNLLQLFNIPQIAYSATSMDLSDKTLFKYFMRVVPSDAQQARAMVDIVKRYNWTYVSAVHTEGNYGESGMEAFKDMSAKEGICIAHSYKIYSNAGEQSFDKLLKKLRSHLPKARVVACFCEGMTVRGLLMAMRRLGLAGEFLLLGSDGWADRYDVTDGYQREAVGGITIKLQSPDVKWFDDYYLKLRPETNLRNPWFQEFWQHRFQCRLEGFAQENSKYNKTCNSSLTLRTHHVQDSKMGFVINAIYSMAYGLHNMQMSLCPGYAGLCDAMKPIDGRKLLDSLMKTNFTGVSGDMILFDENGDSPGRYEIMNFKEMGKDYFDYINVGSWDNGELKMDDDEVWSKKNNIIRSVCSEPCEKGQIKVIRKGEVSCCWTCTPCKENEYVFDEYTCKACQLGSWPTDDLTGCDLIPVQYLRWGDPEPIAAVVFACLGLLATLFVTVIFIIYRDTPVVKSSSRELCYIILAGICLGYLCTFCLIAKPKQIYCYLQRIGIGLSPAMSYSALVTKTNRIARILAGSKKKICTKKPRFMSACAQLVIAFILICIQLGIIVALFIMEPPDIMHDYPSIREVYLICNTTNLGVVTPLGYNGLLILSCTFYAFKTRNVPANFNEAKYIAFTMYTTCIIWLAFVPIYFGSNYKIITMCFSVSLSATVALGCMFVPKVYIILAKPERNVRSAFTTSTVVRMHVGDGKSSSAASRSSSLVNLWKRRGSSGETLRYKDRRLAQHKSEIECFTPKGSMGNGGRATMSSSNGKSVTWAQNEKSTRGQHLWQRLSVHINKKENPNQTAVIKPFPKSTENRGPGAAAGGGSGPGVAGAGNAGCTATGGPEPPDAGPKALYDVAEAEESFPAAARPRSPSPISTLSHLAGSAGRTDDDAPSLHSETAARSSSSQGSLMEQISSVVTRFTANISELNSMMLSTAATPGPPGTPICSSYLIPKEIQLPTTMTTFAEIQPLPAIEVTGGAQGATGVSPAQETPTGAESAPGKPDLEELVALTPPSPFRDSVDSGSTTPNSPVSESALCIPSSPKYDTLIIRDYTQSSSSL
# rat mGluR1, sequence (P23385 19-1199): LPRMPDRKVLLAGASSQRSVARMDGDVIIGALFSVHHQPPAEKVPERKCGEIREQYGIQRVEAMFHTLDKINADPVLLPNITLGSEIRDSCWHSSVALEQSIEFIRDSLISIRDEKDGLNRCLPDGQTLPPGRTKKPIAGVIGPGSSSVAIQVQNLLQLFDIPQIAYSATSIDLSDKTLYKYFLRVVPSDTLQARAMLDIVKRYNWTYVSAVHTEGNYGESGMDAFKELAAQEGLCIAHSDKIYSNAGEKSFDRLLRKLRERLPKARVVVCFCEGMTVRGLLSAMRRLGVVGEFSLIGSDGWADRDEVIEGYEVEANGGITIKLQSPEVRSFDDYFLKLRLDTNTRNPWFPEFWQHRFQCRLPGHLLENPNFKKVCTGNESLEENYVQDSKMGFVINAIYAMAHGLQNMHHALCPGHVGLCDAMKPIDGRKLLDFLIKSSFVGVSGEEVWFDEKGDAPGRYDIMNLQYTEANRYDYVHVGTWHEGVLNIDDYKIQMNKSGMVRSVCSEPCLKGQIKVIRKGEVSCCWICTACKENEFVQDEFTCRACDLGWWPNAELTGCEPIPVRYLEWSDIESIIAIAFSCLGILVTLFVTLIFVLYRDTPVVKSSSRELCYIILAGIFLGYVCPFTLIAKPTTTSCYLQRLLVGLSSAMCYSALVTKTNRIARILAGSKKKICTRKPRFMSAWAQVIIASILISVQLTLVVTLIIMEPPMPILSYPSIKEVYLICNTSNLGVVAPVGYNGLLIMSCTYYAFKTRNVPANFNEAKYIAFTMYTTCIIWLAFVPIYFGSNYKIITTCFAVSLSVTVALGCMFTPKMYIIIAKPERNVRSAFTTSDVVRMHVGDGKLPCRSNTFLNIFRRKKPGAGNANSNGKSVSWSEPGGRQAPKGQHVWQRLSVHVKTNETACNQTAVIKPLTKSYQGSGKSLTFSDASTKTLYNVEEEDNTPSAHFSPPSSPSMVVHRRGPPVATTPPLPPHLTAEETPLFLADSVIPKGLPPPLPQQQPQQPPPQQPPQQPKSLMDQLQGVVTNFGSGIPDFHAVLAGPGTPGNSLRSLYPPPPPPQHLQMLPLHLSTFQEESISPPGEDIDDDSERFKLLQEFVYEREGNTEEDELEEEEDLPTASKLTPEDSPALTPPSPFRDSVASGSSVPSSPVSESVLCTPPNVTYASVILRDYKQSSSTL
compound,measurement,setting,value
"N-Phenyl-7-(hydroxyimino)cyclopropa[b]chromen-1a-carboxamide [PHCCC, reference compound]",EC50,mGluR4,~4000 nM
same,"maximal agonist response, percent of the maximal glutamate response","rat mGluR4; compound alone, no glutamate, observed at 30 μM",−2.3±2.0%
same,% Max rmGluR4/GIRK,rat mGluR4,120.3±4.4%
same,solubility in vehicle,[1]; vehicle for icv administration,only soluble in vehicles containing high concentrations of DMSO or other relatively toxic vehicles
"O=C(Nc1cc(Cl)cc(Cl)c1)[C@H]1CCCC[C@H]1C(=O)O (racemic) [VU0155041, (±)-cis-2-(3,5-Dicholorphenylcarbamoyl)cyclohexanecarboxylic acid]",Fold shift rmGluR4/GIRK,rat mGluR4,4.7±0.4 fold
same,EC50,"rat mGluR4; read-out: potency at rat mGluR4 (GIRK assay), potentiation of EC20 glutamate",693 ± 140 nM
same,reversal of reserpine-induced akinesia,[2]; 316 nmol,significant reversal of akinesia
same,solubility in vehicle,[1],soluble in an aqueous vehicle
same,haloperidol-induced catalepsy,"[3]; doses of 31 and 92 nmol, effects still present 30 min after infusion",significantly decrease
same,Fold shift hmGluR4/Gqi5,human mGluR4,6.4±0.7 fold
same,amplitude of NMDA receptor currents,"NMDA receptor; 10 μM, p > 0.3",106.3 ± 5.8 % of control
same,effect on radioligand binding at 67 targets,[4],no effect on binding at any target examined
"C[C@@H](CN1CCC(Cc2ccccc2)CC1)[C@@H](O)c1ccc(O)cc1 [Ro25−6981, (αR,βS)-α-(4-hydroxyphenyl)-β-methyl-4-(phenylmethyl)-1-piperidinepropanol, reference compound]",peak amplitude of NMDAR currents,"NMDA receptor; 1 μM, p < 0.003",53.1 ± 8.5 % of control
"N[C@@H](CCC(=O)O)C(=O)O [glutamate, L-glutamate, reference compound]",EC50,rat mGluR4,9200 ± 1200 nM
"O=C(O)C1CCCCC1C(=O)Nc1cc(Cl)cc(Cl)c1 [(1R, 2S)]",potency and efficacy of single cis-enantiomers,"human mGluR4; mGluR4, assay not specified, data not shown",equal potency and efficacy
"O=C(O)C1CCCCC1C(=O)Nc1cc(Cl)cc(Cl)c1 (centres unmarked) [Compound 2h, 2-(3,5-Dichlorophenylcarbamoyl)cyclohexanecarboxylic acid]","potentiation of EC20 agonist response, mGluR7",rat mGluR7,did not potentiate
same,EC50,rat mGluR4,560 ± 100 nM
same,Fold shift rmGluR4/GIRK,rat mGluR4,7.7±0.6 fold
same,% Max rmGluR4/GIRK,rat mGluR4,107.6±6.3%
same,"potentiation of EC20 agonist response, mGluR1",rat mGluR1,did not potentiate
same,"potentiation of EC20 agonist response, mGluR8",rat mGluR8,did not potentiate
same,EC50,human mGluR4,750 ± 200 nM
same,response to compound alone in calcium assay,"human mGluR4; 10 μM, absence of glutamate, trace from original HTS",small calcium response
same,Fold shift hmGluR4/Gqi5,human mGluR4,6.5±1.0 fold
same,improved potency compared to PHCCC,human mGluR4; mGluR4 PAM potency relative to PHCCC,approximately 8 fold
same,% Max hmGluR4/Gqi5,human mGluR4; maximal potentiated EC20 response vs response to maximal glutamate alone,120.0±6.7%
same,"potentiation of EC20 agonist response, mGluR2",human mGluR2,did not potentiate
same,"potentiation of EC20 agonist response, mGluR5",rat mGluR5,did not potentiate
"O=C(O)[C@@H]1CCCC[C@H]1C(=O)Nc1cc(Cl)cc(Cl)c1 (racemic) [VU0155040, (±)-trans-2-(3,5-Dichlorophenylcarbamoyl)cyclohexanecarboxylic acid]",Fold shift rmGluR4/GIRK,rat mGluR4,2.5±0.5 fold
same,Fold shift hmGluR4/Gqi5,human mGluR4,3.0±0.3 fold
"N[C@@H](CCP(=O)(O)O)C(=O)O [L-AP4, L-(+)-2-amino-4-phosphonobutryic acid, reference compound]",reversal of reserpine-induced akinesia,[2]; 300 and 1000 nmol,significant reversals of akinesia
same,haloperidol-induced catalepsy,"[3]; 100−1000 nmol, dose-dependent, haloperidol 1.5 mg/kg i.p.",significantly decreased
